# Assay results collected from several papers.
# Compare with care: the assays were run in different laboratories.
# PMV: Plasmepsin V (PMV, Plasmodium falciparum, UniProt Q8I6Z5)
# PADI1: Protein-arginine deiminase type-1 (PADI1, Homo sapiens, UniProt Q9ULC6)
Compound,target,read-out,mode,method,concentration,endpoint,value
Cc1cccc(C)c1OCC(=O)N[C@@H](Cc1ccccc1)[C@H](O)C(=O)N1CSC(C)(C)[C@H]1C(=O)N[C@H]1c2ccccc2C[C@H]1O,PMV,enzyme activity,inhibitor,fluorescence,10 µM,activity vs control,77%
COC(=O)[C@H](CCCNC(=N)N)NC(=O)c1ccccc1,PADI1,enzyme activity,substrate,,,Km,370 µM
COc1ncccc1-c1cnn2ccc(N3CCN(C(=O)OC(C)C)CC3)nc12,"Serine/threonine-protein kinase 32B (STK32B, Homo sapiens, UniProt Q9NY57)",binding,,competition with immobilised ligand,1 µM,remaining binding,98%
CCOC(=O)[C@H](CCCN=C(N)N)NC(=O)c1ccccc1,PADI1,enzyme activity,substrate,,,Km,190 µM
Cc1ccccc1CNC(=O)[C@H]1N(C(=O)[C@@H](O)[C@H](Cc2ccccc2)NC(=O)c2cccc(O)c2C)CSC1(C)C,PMV,enzyme activity,inhibitor,fluorescence,10 µM,activity vs control,73%
C#Cc1n[nH]c2c(-c3cn(C(C)c4ccccn4)c(=O)[nH]c3=O)cc(F)cc12 (stereo not shown),"Dual specificity tyrosine-phosphorylation-regulated kinase 2 (DYRK2, Homo sapiens, UniProt Q92630)",enzyme activity,inhibitor,,1 µM,inhibition,-7.1%
CCN(CC)CCCC[C@H](NC(=O)[C@H](CC(C)C)NC(=O)[C@H](C)NC(=O)[C@H](Cc1ccccc1)NC(=O)c1ccc(C(C)(C)C)cc1)C(=O)N[C@@H](CO)C(=O)OC,"ATPase family AAA domain-containing protein 2, bromodomain (ATAD2, Homo sapiens, UniProt Q6PL18)",thermal stability,,DSF,25 µM,ΔTm,-0.62 °C
Cc1nn(C)cc1-c1nc2c(N3CCN(Cc4ccc(Cl)cc4)CC3)c(Cl)cnc2[nH]1,"Activin receptor type-1-like (ACVRL1, Homo sapiens, UniProt P37023)",binding,,competition with immobilised ligand,1 µM,remaining binding,100%
CC(C)C[C@H](CC(=O)NO)C(=O)N[C@H](C(=O)N[C@@H](C)C(=O)NCCN)C(C)(C)C,"Disintegrin and metalloproteinase domain-containing protein 17 (ADAM17, Homo sapiens, UniProt P78536)",enzyme activity,inhibitor,,1 µM,inhibition,13%
Nc1ncc(-c2nc(N3CCOCC3)nc(N3CCOCC3)n2)c(C(F)F)n1,"Phosphatidylinositol 4,5-bisphosphate 3-kinase catalytic subunit alpha isoform (PIK3CA, Homo sapiens, UniProt P42336, H1047L)",binding,,competition with immobilised ligand,10 µM,remaining binding,0%
